The target in series [1] is MAP kinase-activated protein kinase 2 (Homo sapiens, UniProt P49137). The experiment in a line: Inhibition of MK2 pretreated for 30 mins before substrate addition measured after 2 hrs by IMAP assay.
A short description of series [2]: Plasma protein binding in plasma. It is filed as ADME, cell-free. The conditions noted are these: read-out: PPB (converted).
Series [3] in a line: Half life in rat liver microsomes. It is filed as ADME, Microsome.
A short description of series [4]: Permeability across human Caco2 cells. It is filed as ADME, cell-based. The conditions noted are these: Caco-2, read-out: permeability.
Series [5] has as its system THP-1. The experiment in a line: Antiinflammatory activity in human THP1 cells assessed as inhibition of LPS-induced TNFalpha production at 10 uM treated 30 mins before LPS challenge measured after 4 hrs by ELISA. The class given is functional.
Series [6] in a line: Half life in human liver microsomes. It is filed as ADME, Microsome. (In general: Liver microsomes are a subcellular fraction often used to study metabolism.)
Series [7] can be described thus: Permeability of the compound by PAMPA. The class given is ADME. The conditions noted are these: read-out: permeability.
The subject of series [8] is Rattus norvegicus. The experiment in a line: Antiinflammatory activity in rat assessed as inhibition of LPS-induced TNFalpha production in serum at 30 mg/kg, sc administered 1 hr before LPS challenge measured after 1.5 hrs by ELISA. (In general: In an ELISA, binding on a coated surface is turned into a signal by an enzyme label.)
The subject of series [9] is Rattus norvegicus. The experiment in a line: Antiinflammatory activity in rat assessed as inhibition of LPS-induced TNFalpha production in serum at 10 mg/kg, sc administered 1 hr before LPS challenge measured after 1.5 hrs by ELISA.
Series [10] can be described thus: AUC in rat at 4 umol/kg, iv. The class given is ADME, organism-based. The note with it: plasma.
Series [11] deals with Rattus norvegicus. Briefly: Antiinflammatory activity in sc dosed rat assessed as inhibition of LPS-induced TNFalpha production in serum administered 1 hr before LPS challenge measured after 1.5 hrs by ELISA.
Series [12] deals with THP-1. Briefly: Antiinflammatory activity in human THP1 cells assessed as inhibition of LPS-induced TNFalpha production treated 30 mins before LPS challenge measured after 4 hrs by ELISA. The class given is functional, cell-based. Summed up: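 THP1 cells seeded at 1.5 × 10^5 per well in DMEM F12 and rested ≥18 h at 37 °C, 5–7% CO2, humidified. Compounds added in DMSO (0.1% final) for 30 min, then LPS added. After 4 h at 37 °C, TNFα in the culture medium was quantified by ELISA. EC50 from duplicates per dilution.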

The nature of series [13]: AUC in rat at 10 umol/kg, po. The conditions noted are these: plasma. The class given is ADME, organism-based. Summed up:
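Rat PK after oral dosing at 10 µmol/kg; exposure expressed as AUC.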

In series [14] the test system is Rattus norvegicus. The experiment in a line: Antiinflammatory activity in rat assessed as inhibition of LPS-induced TNFalpha production in serum at 12.5 mg/kg, iv administered 1 hr before LPS challenge measured after 1.5 hrs by ELISA.
A short description of series [15]: Kinetic solubility of the compound at pH 7.4. It is filed as physicochemical. The conditions noted are these: buffer.
The next series deals with PBMC. The experiment in a line: Antiinflammatory activity in human PBMC cells assessed as inhibition of LPS-induced TNFalpha production treated 30 mins before LPS challenge measured after 4 hrs by ELISA. The class given is functional, cell-based.
Series [16] in a line: AUC in rat at 10 umol/kg, sc. It is filed as ADME, organism-based. The note with it: plasma. The method in brief:
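Rat PK after subcutaneous dosing at 10 µmol/kg; exposure expressed as AUC.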

Converted amounts (≈) assume the structure as drawn.

The text below walks through data of ChEMBL document CHEMBL1777729, “Structure-based lead identification of ATP-competitive MK2 inhibitors” (Bioorg Med Chem Lett, 2011).

Usually EC50 stands for the concentration that produces a half-maximal response. One may read the half-life as the time needed for the level to fall by half in the phase considered. Low values mean rapid decline, high ones slow decline. In general, inhibition refers to the percentage by which the read-out fell short of the control. One may read the inhibition in vivo as the relative decrease from the control value, in per cent. Broadly, the AUC is concentration integrated over time. The kinetic solubility is the concentration staying in solution when a stock, usually in DMSO, is diluted into the medium.

Chain of MAP kinase-activated protein kinase 2 (P49137 whole entry): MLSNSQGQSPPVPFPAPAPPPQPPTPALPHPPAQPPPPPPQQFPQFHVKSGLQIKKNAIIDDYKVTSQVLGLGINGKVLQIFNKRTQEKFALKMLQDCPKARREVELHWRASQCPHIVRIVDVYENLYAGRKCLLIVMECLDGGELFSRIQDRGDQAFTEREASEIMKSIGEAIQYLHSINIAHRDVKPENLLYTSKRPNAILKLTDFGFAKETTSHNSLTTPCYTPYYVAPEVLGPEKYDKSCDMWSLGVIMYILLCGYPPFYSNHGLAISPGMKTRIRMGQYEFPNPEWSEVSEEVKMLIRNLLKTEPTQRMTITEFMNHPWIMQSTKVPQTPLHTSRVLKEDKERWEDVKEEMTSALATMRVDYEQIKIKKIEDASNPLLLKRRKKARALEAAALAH

With `NCC1CNC(=O)c2cc(-c3ccnc(-c4cnc5ccccc5c4)c3)nn21` (configuration not stated), the concentration for a half-maximal effect (EC50) in series [1] was found to be 0.151 µM.
Regarding `O=C1NCCc2[nH]c(-c3ccnc(-c4cnc5ccccc5c4)c3)cc21`, the fraction unbound in series [2] was 0.003. The half-life in [3] came out at 40 min; in [6], 35 min. For the same compound, the Papp in series [4] came to 5 nm/s; in series [7], 6 nm/s. Also, in the series with THP-1 [5], the inhibition at 10 µM amounted to 38%.
Regarding `O=C1NCC2(CCCC2)c2[nH]c(-c3ccnc(-c4cnc5ccccc5c4)n3)cc21`, the inhibition at 10 µM in the series with THP-1 [5] was 50%. In addition, the EC50 in series [1] is 0.234 µM.
Turning to `O=C1NCC2(CCNCC2)c2[nH]c(-c3ccnc(-c4ccc5c(c4)OCO5)n3)cc21`, in the series with Rattus norvegicus [8], the inhibition in vivo at 30 mg/kg was 85%. In addition, in series [2], the fraction unbound is 0.03. The inhibition in vivo at 10 mg/kg in the series on Rattus norvegicus [9] is 54%. Moreover, the AUC was found to be 1260 nM·h in [10], 16 nM·h in series [13] and 2710 nM·h in series [16]. Besides, the inhibition result with Rattus norvegicus [11] was “Dose-dependent effect”. Also, the results for the half-life in series [3] and in series [6] were above 120 min and 91 min, respectively. Further, the EC50 in the series with THP-1 [12] was found to be 0.98 µM; with PBMC it was 0.26 µM. In addition, the inhibition in vivo at 12.5 mg/kg in the series on Rattus norvegicus [14] amounted to 92%. Also, the kinetic solubility in series [15] was determined as 0.037 mg/mL (≈ 91.7 µM).
For the compound `NCCn1nc(-c2ccnc(-c3cnc4ccccc4c3)c2)cc1C(=O)O`, the inhibition at 10 µM with THP-1 [5] amounted to 7%. For the same compound, the EC50 in series [1] came to 0.028 µM. For the same compound, the kinetic solubility in series [15] was found to be 0.033 mg/mL (≈ 91.8 µM).
`O=C1NCC2(CCNCC2)c2[nH]c(-c3ccnc(-c4cnc5ccccc5c4)n3)cc21`: in [1], the EC50 came out at 0.006 µM. This compound had a kinetic solubility in series [15] of 0.023 mg/mL (≈ 56 µM).
